How the values were obtained:
HL-60 [1] = assay: Growth inhibition against human HL-60 cells assessed as total growth inhibitory concentration incubated for 48 hrs by sulforhodamine B assay; assay type: functional
SR [2] = assay: Antiproliferative activity against human SR cells assessed as cell growth inhibition by measuring lethal concentration incubated for 48 hrs by sulforhodamine B assay; assay type: functional; conditions: read-out: LC50 (the source's name)
Outline: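 NCI-60 five-dose screen (10^-4 to 10^-8 M, 10-fold dilutions; DMSO stocks). Cells in RPMI 1640 with 5% FBS and 2 mM L-glutamine, preincubated 24 h, then exposed 48 h at 37 °C, 5% CO2. Fixed with cold TCA, stained with 0.4% SRB, absorbance read at 515 nm. Time-zero plates used as reference. LC50 taken from [(Ti-Tz)/Tz]×100 […].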

NCI-H522 = assay: Antiproliferative activity against human NCI-H522 cells assessed as cell growth at 0.00001 M incubated for 48 hrs by SRB assay relative to control; assay type: functional; conditions: read-out: Activity
HCC 2998 [3] = assay: Antiproliferative activity against human HCC 2998 cells assessed as cell growth at 0.000001 M incubated for 48 hrs by SRB assay relative to control; assay type: functional; conditions: read-out: Activity
Outline: (§1)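 NCI-60 five-dose screen (10^-4 to 10^-8 M). Cells grown in RPMI 1640 with 5% FBS and 2 mM L-glutamine, plated at 5,000-40,000 cells/well and preincubated 24 h. Drug given from DMSO stock, then 48 h at 37 °C, 5% CO2. For adherent lines, cells fixed with cold TCA, SRB-stained and read at 515 nm. Percent growth taken against time-zero and untreated control.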

EKVX [4] = assay: Antiproliferative activity against human EKVX cells assessed as cell growth inhibition by measuring lethal concentration incubated for 48 hrs by sulforhodamine B assay; assay type: functional; conditions: read-out: LC50 (the source's name)
SK-MEL-2 [5] = assay: Antiproliferative activity against human SK-MEL-2 cells assessed as cell growth at 0.0000001 M incubated for 48 hrs by SRB assay relative to control; assay type: functional; conditions: dose 100 nM, read-out: Activity
NCI-H226 = assay: Antiproliferative activity against human NCI-H226 cells assessed as cell growth at 0.0000001 M incubated for 48 hrs by SRB assay relative to control; assay type: functional; conditions: dose 100 nM, read-out: Activity
SW-620 = assay: Antiproliferative activity against human SW620 cells assessed as cell growth at 0.000001 M incubated for 48 hrs by SRB assay relative to control; assay type: functional; conditions: read-out: Activity
Hs-578T = assay: Antiproliferative activity against human Hs-578T cells assessed as cell growth at 0.000001 M incubated for 48 hrs by SRB assay relative to control; assay type: functional; conditions: read-out: Activity
Outline: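 NCI-60 five-dose mode, 10^-4 to 10^-8 M in 10-fold steps. RPMI 1640, 5% FBS, 2 mM L-glutamine; 24 h preincubation, then 48 h drug exposure at 37 °C. Stocks in DMSO at 400× the top concentration, diluted in medium with gentamicin. TCA fixation, SRB staining, absorbance at 515 nm. Percent growth from time-zero (Tz), control (C) and test (Ti) readings.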

UO-31 = assay: Antiproliferative activity against human UO-31 cells assessed as cell growth at 0.00001 M incubated for 48 hrs by SRB assay relative to control; assay type: functional; conditions: read-out: Activity
LOX IMVI = assay: Antiproliferative activity against human LOX IMVI cells assessed as cell growth at 0.00001 M incubated for 48 hrs by SRB assay relative to control; assay type: functional; conditions: read-out: Activity
ACHN = assay: Antiproliferative activity against human ACHN cells assessed as cell growth at 0.000001 M incubated for 48 hrs by SRB assay relative to control; assay type: functional; conditions: read-out: Activity
Outline: (§2)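 NCI-60 five-dose screen over 10^-4–10^-8 M (10-fold dilutions). Cells grown in RPMI 1640 with 5% FBS and 2 mM L-glutamine, seeded at 5,000–40,000 cells/well and preincubated 24 h. Drug from DMSO stock, 48 h at 37 °C, 5% CO2. Adherent cells TCA-fixed and stained with 0.4% SRB; A515 read. Percent growth = (Ti−Tz)/(C−Tz)×100, or (Ti−Tz)/Tz×100 when Ti<Tz.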

MDA-MB-468 = assay: Antiproliferative activity against human MDA-MB-468 cells assessed as cell growth at 0.00001 M incubated for 48 hrs by SRB assay relative to control; assay type: functional; conditions: read-out: Activity
HCT-116 [6] = assay: Antiproliferative activity against human HCT-116 cells assessed as cell growth at 0.00000001 M incubated for 48 hrs by SRB assay relative to control; assay type: functional; conditions: dose 10 nM, read-out: Activity; outline: as §1
HCC 2998 [7] = assay: Antiproliferative activity against human HCC 2998 cells assessed as cell growth inhibition by measuring lethal concentration incubated for 48 hrs by sulforhodamine B assay; assay type: functional; conditions: read-out: LC50 (the source's name)
CCRF-CEM = assay: Antiproliferative activity against human CCRF-CEM cells assessed as cell growth at 0.0001 M incubated for 48 hrs by SRB assay relative to control; assay type: functional; conditions: read-out: Activity; outline: as §2
EKVX [8] = assay: Antiproliferative activity against human EKVX cells assessed as cell growth at 0.000001 M incubated for 48 hrs by SRB assay relative to control; assay type: functional; conditions: read-out: Activity; outline: as §1
NCI/ADR-RES = assay: Antiproliferative activity against human NCI/ADR-RES cells assessed as cell growth inhibition by measuring lethal concentration incubated for 48 hrs by sulforhodamine B assay; assay type: functional; conditions: read-out: LC50 (the source's name)
HEK293 = assay: Cytotoxicity against human HEK293 cells assessed as reduction in cell viability at 0.00000001 M incubated for 48 hrs by MTT colorimetric assay relative to control; assay type: toxicity, cell-based; conditions: hek293, 48 h, 0.01 µM, dose 10 nM
HL-60 [9] = assay: Antiproliferative activity against human HL-60 cells assessed as cell growth at 0.0000001 M incubated for 48 hrs by SRB assay relative to control; assay type: functional; conditions: dose 100 nM, read-out: Activity; outline: as §1
IGROV-1 = assay: Growth inhibition against human IGROV-1 cells incubated for 48 hrs by sulforhodamine B assay; assay type: functional
SK-MEL-2 [10] = assay: Antiproliferative activity against human SK-MEL-2 cells assessed as cell growth at 0.00000001 M incubated for 48 hrs by SRB assay relative to control; assay type: functional; conditions: dose 10 nM, read-out: Activity
HCT-116 [11] = assay: Growth inhibition against human HCT-116 cells assessed as total growth inhibitory concentration incubated for 48 hrs by sulforhodamine B assay; assay type: functional
UACC-257 = assay: Antiproliferative activity against human UACC-257 cells assessed as cell growth at 0.0000001 M incubated for 48 hrs by SRB assay relative to control; assay type: functional; conditions: dose 100 nM, read-out: Activity
OVCAR-8 = assay: Antiproliferative activity against human OVCAR-8 cells assessed as cell growth inhibition by measuring lethal concentration incubated for 48 hrs by sulforhodamine B assay; assay type: functional; conditions: read-out: LC50 (the source's name)
786-0 = assay: Antiproliferative activity against human 786-0 cells assessed as cell growth inhibition by measuring lethal concentration incubated for 48 hrs by sulforhodamine B assay; assay type: functional; conditions: read-out: LC50 (the source's name)
A549 = assay: Antiproliferative activity against human A549 cells assessed as cell growth inhibition by measuring lethal concentration incubated for 48 hrs by sulforhodamine B assay; assay type: functional; conditions: read-out: LC50 (the source's name)
SR [12] = assay: Antiproliferative activity against human SR cells assessed as cell growth at 0.000001 M incubated for 48 hrs by SRB assay relative to control; assay type: functional; conditions: read-out: Activity
OVCAR-4 = assay: Antiproliferative activity against human OVCAR-4 cells assessed as cell growth inhibition by measuring lethal concentration incubated for 48 hrs by sulforhodamine B assay; assay type: functional; conditions: read-out: LC50 (the source's name)

| Structure (SMILES) | TGI (HL-60 [1]) [µM] | CC50 (SR [2]) [µM] | growth at 10 µM (NCI-H522) [%] | growth at 1 µM (HCC 2998 [3]) [%] | CC50 (EKVX [4]) [µM] | growth at 0.1 µM (SK-MEL-2 [5]) [%] | growth at 0.1 µM (NCI-H226) [%] | growth at 1 µM (SW-620) [%] | growth at 1 µM (Hs-578T) [%] | growth at 10 µM (UO-31) [%] | growth at 10 µM (LOX IMVI) [%] | growth at 1 µM (ACHN) [%] | growth at 10 µM (MDA-MB-468) [%] | growth at 0.01 µM (HCT-116 [6]) [%] | CC50 (HCC 2998 [7]) [µM] | growth at 100 µM (CCRF-CEM) [%] | growth at 1 µM (EKVX [8]) [%] | CC50 (NCI/ADR-RES) [µM] | Activity (HEK293) [%] | growth at 0.1 µM (HL-60 [9]) [%] | further results |
| --- | --- | --- | --- | --- | --- | --- | --- | --- | --- | --- | --- | --- | --- | --- | --- | --- | --- | --- | --- | --- | --- |
| COc1ccc(-c2cn3ccnc3c(-c3ccc4ncn(C5CCCCC5)c4c3)n2)cc1 | 5.05 | > 100 | -7 | 86 | > 100 | 92 | 96 | 42 | 53 | 14 | 17 | 40 | 21 | 95 | > 100 | 22 | 73 | > 100 | 13.96 | 95 | GI50 (IGROV-1): 0.921 µM; growth at 0.01 µM (SK-MEL-2 [10]): 96%; TGI (HCT-116 [11]): 4.06 µM; growth at 0.1 µM (UACC-257): 104%; CC50 (OVCAR-8): > 100 µM; CC50 (786-0): > 100 µM; CC50 (A549): > 100 µM; growth at 1 µM (SR [12]): 48%; CC50 (OVCAR-4): > 100 µM |
| c1ccc(Cn2cnc3ccc(-c4nc(-c5ccc6c(c5)ncn6C5CCCCC5)cn5ccnc45)cc32)cc1 | 6.65 | > 100 | -37 | 105 | > 100 | 90 | 103 | 108 | 88 | -40 | -90 | 87 | -49 | 89 | 6.12 | 9 | 76 | > 100 | 12.08 | 113 | GI50 (IGROV-1): 2.14 µM; growth at 0.01 µM (SK-MEL-2 [10]): 94%; TGI (HCT-116 [11]): 2.63 µM; growth at 0.1 µM (UACC-257): 105%; CC50 (OVCAR-8): > 100 µM; CC50 (786-0): > 100 µM; CC50 (A549): > 100 µM; growth at 1 µM (SR [12]): 63%; CC50 (OVCAR-4): > 100 µM |
